# Screens as filed in PubChem.
# This excerpt belongs to a sample that is enriched for hits.
# CHOP inhibitor: CHOP inhibition in unfolded protein response; CHO-K1 CHOP-promoter luciferase, tunicamycin-induced, 15-18 h; inhibition, % at 10 µM; hit rate 3.8% among 220,000;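 active means compounds that reduced the stress-induced luciferase reporter signal by more than about 70% of percent inhibition, limit read from the data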;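 further: 0% = tunicamycin plus vehicle and 100% = wells without tunicamycin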
# CHOP UPR activ: apoptotic UPR (CHOP) activation. activation, % at 10 µM. CHO-CHOP luciferase reporter, luminescence; percent of tunicamycin response over DMSO baseline. hit rate 0.34% among 330,000;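 active means at 10 µM dose, activation of 40% or more, normalized to positive control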;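 further: 100% = tunicamycin at 10 µg/mL and 0% = DMSO alone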
#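 measured by = luciferase luminescence | assay system = CHO-CHOP cells, stable luciferase reporter of PERK-eIF2a-CHOP signalling | amount = 500 reporter cells seeded per well | timing = 6 h compound exposure at 37 °C after overnight seeding | controls = positive tunicamycin 10 µg/mL, negative DMSO alone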
# NOD2-RIPK2 inh: blocks binding of human NOD2 to RIPK2 | O43353 | CHO BLA complementation NOD2-RIPK2, CCF4 ratio | inhibition, % at 4.98 µM | hit rate 0.38% among 360,000 | AID 624267; in the data active means inhibition above about 21%;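 further: 0% = vehicle only and 100% = reference blocker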
# TLR9-MyD88 inh: TLR9-MyD88 interaction inhibition. Q9NR96+Q99836. CHO BLA complementation TLR9-MyD88, CCF4 FRET ratio. inhibition, % at 4.98 µM. hit rate 0.21% among 340,000;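 active means inhibition above the mean over all tested compounds plus 3 SD, cut at about 21% in these data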;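 further: 0% = DMSO only wells and 100% = clavulanate BLA inhibitor control wells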
# TLR4-MyD88 BLA: inhibitors of human TLR4-MyD88 binding | AID 861 | O00206+Q99836 | HeLa CL3-4 TLR4/MyD88 BLA complementation, FRET ratio | inhibition, % at 8.4 µM | hit rate 0.18% among 200,000; in the data active means inhibition above about 25%;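 further: 0% = vehicle and 100% = reference inhibitor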
# Target sequence (O00206 whole entry, looked up): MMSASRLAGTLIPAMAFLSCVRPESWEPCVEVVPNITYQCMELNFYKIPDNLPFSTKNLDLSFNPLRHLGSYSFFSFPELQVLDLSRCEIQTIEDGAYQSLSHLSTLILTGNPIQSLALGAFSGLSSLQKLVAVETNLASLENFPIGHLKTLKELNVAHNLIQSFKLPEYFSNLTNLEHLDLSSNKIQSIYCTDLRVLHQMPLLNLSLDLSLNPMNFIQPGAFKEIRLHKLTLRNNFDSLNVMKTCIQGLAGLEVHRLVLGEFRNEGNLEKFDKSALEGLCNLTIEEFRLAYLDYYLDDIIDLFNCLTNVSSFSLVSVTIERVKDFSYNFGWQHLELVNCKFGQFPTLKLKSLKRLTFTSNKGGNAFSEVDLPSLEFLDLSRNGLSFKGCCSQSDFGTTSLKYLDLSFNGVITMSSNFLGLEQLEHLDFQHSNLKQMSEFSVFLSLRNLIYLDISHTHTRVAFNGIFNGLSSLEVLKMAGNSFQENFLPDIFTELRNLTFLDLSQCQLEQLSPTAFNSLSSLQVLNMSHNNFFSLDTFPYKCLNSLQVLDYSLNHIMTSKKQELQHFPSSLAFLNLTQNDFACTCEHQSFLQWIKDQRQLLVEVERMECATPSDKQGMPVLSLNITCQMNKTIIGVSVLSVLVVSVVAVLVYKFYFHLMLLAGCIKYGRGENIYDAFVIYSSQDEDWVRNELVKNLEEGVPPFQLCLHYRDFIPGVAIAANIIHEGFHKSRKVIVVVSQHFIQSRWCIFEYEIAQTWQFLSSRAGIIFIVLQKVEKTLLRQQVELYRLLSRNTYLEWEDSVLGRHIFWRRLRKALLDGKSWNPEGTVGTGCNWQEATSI
# Target sequence (Q99836 whole entry, looked up): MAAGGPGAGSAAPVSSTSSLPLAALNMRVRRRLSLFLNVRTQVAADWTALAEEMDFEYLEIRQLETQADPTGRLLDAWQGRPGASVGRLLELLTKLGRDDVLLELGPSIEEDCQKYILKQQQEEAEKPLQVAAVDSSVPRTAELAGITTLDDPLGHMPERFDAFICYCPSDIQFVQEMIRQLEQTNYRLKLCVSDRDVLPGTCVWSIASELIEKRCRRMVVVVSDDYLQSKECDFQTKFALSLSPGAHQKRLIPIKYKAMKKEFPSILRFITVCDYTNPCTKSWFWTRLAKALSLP
# XBP1 UPR activ: activators of adaptive arm of unfolded protein response (XBP1); CHO-XBP1 luciferase reporter, IRE1-XBP1 UPR activation, luminescence; percent of tunicamycin response, DMSO as zero; activation, % at 20 µM; hit rate 0.33% among 330,000;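 active means versus positive control, 20 µM dose yields 30% or more activation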;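 further: 100% = tunicamycin at 10 µg/mL and 0% = DMSO only wells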
#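 incubation = overnight seeding at 37 °C, 6 h compound treatment at 37 °C | assay system = CHO-XBP1 cells stably carrying IRE1-XBP1-driven luciferase reporter | input = 1000 cells per well | detection = luciferase luminescence | dosing = single point, 20 µM final compound, 1% DMSO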
# * marks the source's active call; other numbers are inactive results; . = no result shown.
SMILES,CHOP inhibitor,CHOP UPR activ,NOD2-RIPK2 inh,TLR9-MyD88 inh,TLR4-MyD88 BLA,XBP1 UPR activ
CCc1ccc2[nH]c(=O)c(C(c3nnnn3CC3CCCO3)N3CCCc4ccccc43)cc2c1 (stereo not drawn),84*,3,-5,-14,5,2
CCOc1ccc(C(=O)N2CCN(CC(=O)N3CCCC3)CC2)cc1OCC,.,1,1,-1,.,0
Cc1cc(C(=O)CSc2nnc(-c3ccccc3)n2Cc2ccc3c(c2)OCO3)c(C)n1C,8,-2,-3,4,-2,-1
COc1cc(NC(=O)Cn2cnc(S(=O)(=O)N3CCC(C)CC3)c2)cc(OC)c1OC,.,0,6,-11,.,-3
O=C(Nc1ccc(O)cc1)c1cc2n(n1)C(C(F)(F)F)CC(c1ccco1)N2 (stereo not drawn),7,-1,1,2,4,4
CCn1c(C2CC(=O)N(c3cc(C)cc(C)c3)C2)nc2ccccc21 (stereo not drawn),75*,2,-14,2,-3,-1
NCCOc1ccc(C2CCCCC2)cc1,7,0,-3,12,11,6
COC(=O)c1ccc(Oc2nc(N3CCCCC3)nc(N3CCOCC3)n2)cc1,71*,2,-7,6,-5,-5
Cc1ccc2c(COC(=O)c3n[nH]c4ccccc34)cc(=O)oc2c1,50,3,-8,-3,-6,5
O=c1[nH]nc(Cc2ccc(Cl)cc2)c2ccccc12,54,2,2,-1,-3,-1
Cc1cc(NC(=O)c2ccccc2)nc2c1c(=O)oc1ccccc12,9,1,-1,1,1,-5
Cc1ccnc(NC2(C(F)(F)F)N=C(c3ccccc3)NC2=O)c1 (stereo not drawn),18,-2,-9,-4,-4,-2
CCCCN1C(=O)c2ccc(C(=O)NCCN3C(=O)S/C(=C\c4cccnc4)C3=O)cc2C1=O,76*,-1,-6,3,2,-2
Cc1nc2c3cc(F)ccc3n(Cc3ccccc3)c2s1,74*,-3,-3,7,1,21
Cc1ccc(-n2nnnc2C(Cl)(Cl)c2nnnn2-c2ccc(C)cc2)cc1,80*,5,-6,-9,1,-4
COC(=O)c1ccc2[nH]c3cccc(/C(=C/c4ccccc4)c4ccccc4)c3c2c1,.,3,-6,1,.,93*
N#C/C(=C\c1ccc(OCc2ccc(C(=O)O)cc2)cc1)C(=O)N1CCOCC1,82*,-9,-6,3,8,-5
CCC(C)Oc1cc(-c2ccnc(Nc3cccc(Cl)c3)n2)ccn1 (stereo not drawn),93*,-2,1,-1,.,-6
NC(=S)n1[nH]c(-c2ccc([N+](=O)[O-])cc2)c(N=Nc2ccccc2[N+](=O)[O-])c1=O,85*,.,-3,-4,5,.
COc1ccc(N2CCN(c3oc(COc4ccccc4)nc3C#N)CC2)cc1,35,1,-3,5,-8,-3
CCCN(CCC)c1nc2ccccc2nc1C(C#N)C(=O)OC(C)COC (stereo not drawn),87*,-10,.,.,-1,2
Cc1sc2ncnc(NCCc3ccc(S(N)(=O)=O)cc3)c2c1C,73*,3,-6,-11,-5,1
c1ccc(-n2nc3c(ccc4cnnc43)[nH]2)cc1,86*,7,-2,0,-5,7
O=C(/C=C/c1ccc(Br)cc1)NC(=S)NNC(=O)c1ccco1,76*,-1,0,-10,0,4
CCCCCCSc1ccc(-c2nc3cnccn3c2NC2CCCCC2)cc1,.,.,-5,.,.,.
SMILES,CHOP inhibitor,CHOP UPR activ,NOD2-RIPK2 inh,TLR9-MyD88 inh,TLR4-MyD88 BLA,XBP1 UPR activ
O=C1CC(c2ccco2)CC(O)=C1C=Nc1ccc(Br)cc1 (stereo not drawn),87*,24,0,-1,6,22
O=C(CS(=O)(=O)c1ccccc1)NCc1ccccc1,.,2,-6,-6,.,1
CCOc1ccc(S(=O)(=O)NCCCN2CCOCC2)c2ccccc12,-10,-2,1,7,-1,-6
CCCCN(C(=O)c1ccc(Br)o1)C1CCS(=O)(=O)C1 (stereo not drawn),.,1,-4,2,.,-1
Cc1ccccc1C(=O)N1CCC(n2nccc2NC(=O)CCOc2ccccc2)CC1,.,2,-2,3,.,-2
O=C(O)CN1C(=O)C2C3CCC(C3)C2C1=O (stereo not drawn),.,.,-9,-9,.,.
CN1CCC(N(CCc2ccccc2)C(=O)CCC(=O)O)CC1,.,0,-4,0,.,-3
Cc1cc(C)c(S(=O)(=O)NCc2ccc3c(c2)cc(C)n3C)c(C)c1,71*,-1,6,1,-7,-1
N#CCCN(Cc1ccccc1)C(CCc1ccccc1)C(=O)NC1CCCCC1 (stereo not drawn),.,.,-7,.,.,.
COC(=O)c1c(NC(=O)Cc2ccccc2)sc2c1CC(C)(C)NC2(C)C,.,0,6,1,.,5
O=C(CCNC(=O)C1CCN(S(=O)(=O)c2ccc(F)cc2)CC1)NCc1ccccc1Cl,.,0,-1,1,.,-3
COc1ccc(CCN(CC(=O)NCc2ccc(F)cc2)C(=O)c2snc(C(N)=O)c2N)cc1OC,.,0,1,3,.,-4
O=C(Cc1c[nH]c2ccccc12)NCc1ccco1,4,-1,-5,0,3,-2
O=c1cc(N2CCCCC2)c(-c2ccccc2)nn1Cc1ccc(Cl)cc1Cl,5,-2,-10,2,-2,-4
Cc1cc(C#N)c(C)n1-c1cc(S(=O)(=O)N2CCOCC2)ccc1N1CCCC1,6,1,-5,-7,-20,-2
Cc1ccccc1N(CC(=O)N/N=C/c1ccc(Cl)cc1)C(=O)c1ccccc1,72*,7,-5,0,8,1
C=C1C(=O)[C@@]23[C@H](O)C[C@@H]4C(C)(C)CC[C@H](O)[C@@]4(C)[C@@H]2CC[C@@H]1[C@H]3O,98*,5,20,-6,-4,-8
CCNC(=S)N/N=C/c1ccc(OCCOc2ccccc2C)cc1,85*,-2,-1,0,13,3
CC(C)c1ccc(Nc2nc(Cl)nc(NCCO)n2)cc1,.,1,-14,-1,.,-1
Cc1ccc(C)c(NC(=O)CN(C)C(=O)[C@@H](NC(N)=O)C(C)C)c1,7,-2,2,5,2,-3
Nc1nc(SCc2nc3scc(-c4cccs4)c3c(=O)[nH]2)n[nH]1,78*,-1,9,-4,7,-3
CCCCNC(=O)CSc1nc2ccccc2n1S(=O)(=O)c1ccc(Cl)cc1,75*,2,-6,-7,-3,1
COCC(=O)N/N=C(\C)CC(=O)Nc1ccccc1C(N)=O,-14,1,23*,6,5,-3
